PubChem BioAssay AID493089 (Broad Institute, 2011)
Where “and” joins values, the source holds several entries; their conditions need not be identical. Equal entries are not always repeated. Records with an inconclusive call do not appear. Calls of active or inactive are those of the source.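 Rule for the calls: active = fitted half-maximal dose no more than ten times the top valid dose tested, with signal falling; inconclusive = flat curve at 30 to 70% inhibition, or poor fit; inactive = the rest, including rising signal.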

test system: not listed separately; experiment: Candida CaCi-2 inhibition under fluconazole co-treatment – CaCi-2 isolate, dry powder retest, set 2, confirmation (AID 493089); details: C. albicans CaCi-2 + fluconazole growth, Alamar Blue, 48 h; at 1.2 µM (top of the series)
How it was run: (§1)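 test system = C. albicans CaCi-2, fluconazole-resistant isolate | amount = fungal inoculum at starting OD600 of 0.00015 | buffer or medium = RPMI-based defined medium with MOPS plus 8 µg/mL fluconazole | timing = 48 h compound exposure, 37 °C, 90% humidity, 2 h dye | signal = Alamar Blue fluorescence, Ex 544 nm, Em 590 nm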

SMILES | activity change, negative = inhibition
COc1ccc2c(c1)c1nc3n(c(=O)c1n2CC(=O)N1CCC(C)CC1)CCS3 | -8.53% (inactive)

same assay, conditions: C. albicans CaCi-2 + fluconazole growth, Alamar Blue, 48 h; at 12 µM (top of the series)

SMILES | activity change, negative = inhibition
N#Cc1cccc(N2CCN(C(=O)c3ccc(Cl)cc3)CC2)n1 | -7.37% (inactive)
O=C(O)Cn1nc(-c2ccccc2)c2ccccc21 | -10.3% (inactive)
O=C(Cn1c2ccccc2c2nc3n(c(=O)c21)CCS3)NCCc1ccc(Cl)cc1 | -24.6% (inactive)
O=C(Cn1c2ccccc2c2nc3n(c(=O)c21)CCCS3)c1ccc(F)cc1 | -21.3% (inactive)
COC(=O)Cn1c(-c2ccccc2)nc2ccccc21 | -10.6% (inactive)

test system: C. albicans CaCi-2 (fluconazole-resistant clinical isolate) + fluconazole growth, Alamar Blue, 48 h; experiment: as above; details: not given
How it was run: as §1

SMILES | AC50
O=c1c2[nH]c3ccc(F)cc3c2nc2n1CCS2 | 3410 nM
O=C(Cn1c2ccc(F)cc2c2nc3n(c(=O)c21)CCS3)N1CCCCC1 | 628 nM
O=C(Cn1c2ccccc2c2nc3n(c(=O)c21)CCS3)N1CCCCC1 | 2150 nM
CCN(CC)C(=O)Cn1c2ccc(F)cc2c2nc3n(c(=O)c21)CCS3 | 645 nM
O=C(Cn1c2ccc(F)cc2c2nc3n(c(=O)c21)CCS3)N1CCCCCC1 | 1490 nM
COC(=O)Cn1nc(-c2ccc(C)cc2)c2ccccc21 | 12000 nM
O=C(Cn1c2ccccc2c2nc3n(c(=O)c21)CCS3)N1CCOCC1 | 3570 nM
O=C(Cn1c2ccc(F)cc2c2nc3n(c(=O)c21)CCS3)N1CCCC1 | 583 nM
COC(=O)Cn1nc(-c2ccccc2)c2ccccc21 | 2890 nM
O=C(Cn1c2ccccc2c2nc3n(c(=O)c21)CCS3)N1CCCC1 | 1100 nM and 3520 nM
CC1CCN(C(=O)Cn2c3ccc(F)cc3c3nc4n(c(=O)c32)CCCS4)CC1 | 2740 nM
COc1ccc(NC(=O)Cn2c3ccccc3c3nc4n(c(=O)c32)CCS4)cc1 | 3020 nM
O=c1c2[nH]c3ccccc3c2nc2n1CCS2 | 10500 nM
CC1CCN(C(=O)Cn2c3ccccc3c3nc4n(c(=O)c32)CCS4)CC1 | 5130 nM
CCN(CC)C(=O)Cn1c2ccccc2c2nc3n(c(=O)c21)CCS3 | 1740 nM and 2300 nM
